Measurements from the M2OR odorant receptor database.
Positions count from the first letter of the chain named.

Target: T1, OR1L3 (Homo sapiens) (UniProt Q8NH93)
T1 sequence (whole entry): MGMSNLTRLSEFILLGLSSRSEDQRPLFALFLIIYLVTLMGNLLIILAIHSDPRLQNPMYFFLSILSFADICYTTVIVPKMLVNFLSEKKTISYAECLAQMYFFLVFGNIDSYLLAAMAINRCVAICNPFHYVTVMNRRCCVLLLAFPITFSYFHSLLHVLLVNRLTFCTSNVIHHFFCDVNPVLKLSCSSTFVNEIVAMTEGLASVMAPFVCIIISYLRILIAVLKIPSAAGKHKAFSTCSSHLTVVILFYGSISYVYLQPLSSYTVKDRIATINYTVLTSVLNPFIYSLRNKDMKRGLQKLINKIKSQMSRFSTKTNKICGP
Details: stereoisomer not certain
In short: (§1)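 Values were gathered from published papers (main text and supplementary material), with extra details requested from the original authors when needed, and checked for typos and inconsistencies. Each receptor–molecule pair is called responsive (active) if the original authors judged the measured signal statistically different from baseline, and non-responsive (inactive) otherwise. Assay methods varied by source, often transient mammalian cell-line luciferase assays. Recorded details include cell line, G-protein, co-transfected protein and tags.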

Odorant receptor agonist call, inactive:
CCCC(S)CCOC(C)=O (stereo not given), CCCCCC(=O)C(C)C(C)=O (stereo not given), CCCCCC(S)C(C)CO (stereo not given), CC(CO)CS (stereo not given), CCC(S)C(C)CO (stereo not given), CC1=C(O)C(=O)OC1C (stereo not given), CCC1OC(=O)C(O)=C1C (stereo not given), Cc1cnc(C)c(C)n1, CCC1OC(C)=C(O)C1=O (stereo not given), CC1CCCCCCCCCCCCC(=O)C1 (stereo not given), CC1=NC(C)C(C)S1 (stereo not given), CC(=O)c1c(C)c([N+](=O)[O-])c(C(C)(C)C)c([N+](=O)[O-])c1C, CCCCC(S)C(C)CO (stereo not given), CC(C)=CCCC(C)=CCO, CC1=C(O)C(=O)C(C)O1 (stereo not given)

Target: T2, OR1L4 (Homo sapiens) (UniProt Q8NGR5)
T2 sequence (whole entry): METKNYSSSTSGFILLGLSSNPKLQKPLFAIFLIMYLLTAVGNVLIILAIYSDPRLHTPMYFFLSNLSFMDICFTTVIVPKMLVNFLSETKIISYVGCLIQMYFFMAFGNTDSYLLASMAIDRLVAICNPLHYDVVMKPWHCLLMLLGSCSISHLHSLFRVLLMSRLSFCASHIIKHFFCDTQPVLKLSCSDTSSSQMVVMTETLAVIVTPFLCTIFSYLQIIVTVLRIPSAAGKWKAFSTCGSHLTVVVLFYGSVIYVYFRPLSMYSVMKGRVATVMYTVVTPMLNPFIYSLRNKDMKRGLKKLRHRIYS
Details: stereoisomer not certain
In short: as §1

Odorant receptor agonist call, inactive:
CCCC(S)CCOC(C)=O (stereo not given), CCCCCC(=O)C(C)C(C)=O (stereo not given), CCCCCC(S)C(C)CO (stereo not given), CC(CO)CS (stereo not given), CCC(S)C(C)CO (stereo not given), CC1=C(O)C(=O)OC1C (stereo not given), CCC1OC(=O)C(O)=C1C (stereo not given), Cc1cnc(C)c(C)n1, CCC1OC(C)=C(O)C1=O (stereo not given), CC1CCCCCCCCCCCCC(=O)C1 (stereo not given), CC1=NC(C)C(C)S1 (stereo not given), CC(=O)c1c(C)c([N+](=O)[O-])c(C(C)(C)C)c([N+](=O)[O-])c1C, CCCCC(S)C(C)CO (stereo not given), CC1=C(O)C(=O)C(C)O1 (stereo not given)

Test system: T3, OR1L4
T3 sequence (whole entry): T2 sequence (whole entry) with G234R
Details: stereoisomer not certain
In short: as §1

Odorant receptor agonist call, inactive:
CCCC(S)CCOC(C)=O (stereo not given), CC1=C(O)C(=O)OC1C (stereo not given), CCC1OC(=O)C(O)=C1C (stereo not given), Cc1cnc(C)c(C)n1, CCC1OC(C)=C(O)C1=O (stereo not given), CC1=NC(C)C(C)S1 (stereo not given), CC1=C(O)C(=O)C(C)O1 (stereo not given)

Target: T4, OR1L6 (Homo sapiens) (UniProt Q8NGR2)
T4 sequence (whole entry): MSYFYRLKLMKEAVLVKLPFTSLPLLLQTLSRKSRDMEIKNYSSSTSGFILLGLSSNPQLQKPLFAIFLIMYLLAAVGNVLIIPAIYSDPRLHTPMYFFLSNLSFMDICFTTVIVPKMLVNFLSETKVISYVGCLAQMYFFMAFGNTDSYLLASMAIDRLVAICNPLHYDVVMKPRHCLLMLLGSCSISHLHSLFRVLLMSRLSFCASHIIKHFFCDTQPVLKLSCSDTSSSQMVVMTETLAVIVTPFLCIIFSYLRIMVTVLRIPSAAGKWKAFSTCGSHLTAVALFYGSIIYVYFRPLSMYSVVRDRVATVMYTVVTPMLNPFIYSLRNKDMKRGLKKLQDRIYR
Details: stereoisomer not certain
In short: as §1

Odorant receptor agonist call, inactive:
CCCCCC(=O)C(C)C(C)=O (stereo not given), CCCCCC(S)C(C)CO (stereo not given), CC(CO)CS (stereo not given), CCC(S)C(C)CO (stereo not given), CC1CCCCCCCCCCCCC(=O)C1 (stereo not given), CC(=O)c1c(C)c([N+](=O)[O-])c(C(C)(C)C)c([N+](=O)[O-])c1C, CCCCC(S)C(C)CO (stereo not given)

Test system: T5, OR1L6
T5 sequence (whole entry): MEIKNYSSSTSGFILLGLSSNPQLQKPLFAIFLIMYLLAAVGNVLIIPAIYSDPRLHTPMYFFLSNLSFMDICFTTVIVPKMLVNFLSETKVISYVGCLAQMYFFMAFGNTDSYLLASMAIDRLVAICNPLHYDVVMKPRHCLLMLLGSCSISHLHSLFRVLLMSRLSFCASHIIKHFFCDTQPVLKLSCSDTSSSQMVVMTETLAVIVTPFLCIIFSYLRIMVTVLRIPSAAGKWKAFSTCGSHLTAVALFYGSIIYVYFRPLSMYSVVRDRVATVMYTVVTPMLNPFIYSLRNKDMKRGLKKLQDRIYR
Details: stereoisomer not certain
In short: as §1

Odorant receptor agonist call, inactive:
CCCC(S)CCOC(C)=O (stereo not given), CC1=C(O)C(=O)OC1C (stereo not given), CCC1OC(=O)C(O)=C1C (stereo not given), Cc1cnc(C)c(C)n1, CCC1OC(C)=C(O)C1=O (stereo not given), CC1=NC(C)C(C)S1 (stereo not given), CC1=C(O)C(=O)C(C)O1 (stereo not given)

Target: T6, OR1L8 (Homo sapiens) (UniProt Q8NGR8)
T6 sequence (whole entry): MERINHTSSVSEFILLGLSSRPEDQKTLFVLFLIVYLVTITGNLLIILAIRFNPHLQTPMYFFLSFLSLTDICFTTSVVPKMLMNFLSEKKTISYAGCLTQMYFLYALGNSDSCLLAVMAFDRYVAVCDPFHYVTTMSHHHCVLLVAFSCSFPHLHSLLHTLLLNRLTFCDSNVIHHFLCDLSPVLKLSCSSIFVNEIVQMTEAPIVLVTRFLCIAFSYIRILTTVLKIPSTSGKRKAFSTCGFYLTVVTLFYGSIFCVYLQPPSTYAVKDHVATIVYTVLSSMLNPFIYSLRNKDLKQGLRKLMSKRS
Details: stereoisomer not certain
In short: as §1

Odorant receptor agonist call, inactive:
CCCC(S)CCOC(C)=O (stereo not given), CCCCCC(=O)C(C)C(C)=O (stereo not given), CCCCCC(S)C(C)CO (stereo not given), CC(CO)CS (stereo not given), CCC(S)C(C)CO (stereo not given), CC1=C(O)C(=O)OC1C (stereo not given), CCC1OC(=O)C(O)=C1C (stereo not given), Cc1cnc(C)c(C)n1, CCC1OC(C)=C(O)C1=O (stereo not given), CC1CCCCCCCCCCCCC(=O)C1 (stereo not given), CC1=NC(C)C(C)S1 (stereo not given), CC(=O)c1c(C)c([N+](=O)[O-])c(C(C)(C)C)c([N+](=O)[O-])c1C, CCCCC(S)C(C)CO (stereo not given), CC1=C(O)C(=O)C(C)O1 (stereo not given)

Test system: T7, OR1L8 T27P R211P
T7 sequence (whole entry): T6 sequence (whole entry) with T27P, R211P
Details: stereoisomer not certain
In short: as §1

Odorant receptor agonist call, inactive:
CCCC(S)CCOC(C)=O (stereo not given), CC1=C(O)C(=O)OC1C (stereo not given), CCC1OC(=O)C(O)=C1C (stereo not given), Cc1cnc(C)c(C)n1, CCC1OC(C)=C(O)C1=O (stereo not given), CC1=NC(C)C(C)S1 (stereo not given), CC1=C(O)C(=O)C(C)O1 (stereo not given)

Target: T8, OR1M1 (Homo sapiens) (UniProt Q8NGA1)
T8 sequence (whole entry): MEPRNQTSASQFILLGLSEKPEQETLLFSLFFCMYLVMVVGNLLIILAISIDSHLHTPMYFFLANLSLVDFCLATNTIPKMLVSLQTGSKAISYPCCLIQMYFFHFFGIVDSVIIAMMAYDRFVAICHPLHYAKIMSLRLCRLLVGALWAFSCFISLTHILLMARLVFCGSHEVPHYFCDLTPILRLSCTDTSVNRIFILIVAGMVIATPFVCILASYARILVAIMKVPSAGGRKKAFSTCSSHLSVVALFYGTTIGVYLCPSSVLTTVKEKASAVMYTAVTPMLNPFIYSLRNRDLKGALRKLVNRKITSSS
Details: stereoisomer not certain
In short: as §1

Odorant receptor agonist call, inactive:
CCCC(S)CCOC(C)=O (stereo not given), CCCCCC(=O)C(C)C(C)=O (stereo not given), CCCCCC(S)C(C)CO (stereo not given), CC(CO)CS (stereo not given), CCC(S)C(C)CO (stereo not given), CC1=C(O)C(=O)OC1C (stereo not given), CCC1OC(=O)C(O)=C1C (stereo not given), Cc1cnc(C)c(C)n1, CCC1OC(C)=C(O)C1=O (stereo not given), CC1CCCCCCCCCCCCC(=O)C1 (stereo not given), CC1=NC(C)C(C)S1 (stereo not given), CC(=O)c1c(C)c([N+](=O)[O-])c(C(C)(C)C)c([N+](=O)[O-])c1C, CCCCC(S)C(C)CO (stereo not given), CC1=C(O)C(=O)C(C)O1 (stereo not given)

Target: T9, OR1N1 (Homo sapiens) (UniProt Q8NGS0)
T9 sequence (whole entry): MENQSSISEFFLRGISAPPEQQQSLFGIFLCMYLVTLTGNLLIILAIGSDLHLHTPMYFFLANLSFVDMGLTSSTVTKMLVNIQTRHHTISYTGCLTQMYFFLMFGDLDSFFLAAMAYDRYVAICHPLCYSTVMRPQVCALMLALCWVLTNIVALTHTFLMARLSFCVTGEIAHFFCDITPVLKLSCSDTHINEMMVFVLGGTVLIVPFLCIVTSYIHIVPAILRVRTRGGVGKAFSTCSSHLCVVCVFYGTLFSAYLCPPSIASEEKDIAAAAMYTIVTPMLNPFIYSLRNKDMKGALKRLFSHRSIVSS
Details: stereoisomer not certain
In short: as §1

Odorant receptor agonist call, inactive:
CCCC(S)CCOC(C)=O (stereo not given), CCCCCC(=O)C(C)C(C)=O (stereo not given), CCCCCC(S)C(C)CO (stereo not given), CC(CO)CS (stereo not given), CCC(S)C(C)CO (stereo not given), CC1=C(O)C(=O)OC1C (stereo not given), CCC1OC(=O)C(O)=C1C (stereo not given), Cc1cnc(C)c(C)n1, CCC1OC(C)=C(O)C1=O (stereo not given), CC1CCCCCCCCCCCCC(=O)C1 (stereo not given), CC1=NC(C)C(C)S1 (stereo not given), CC(=O)c1c(C)c([N+](=O)[O-])c(C(C)(C)C)c([N+](=O)[O-])c1C, CCCCC(S)C(C)CO (stereo not given), O=C([O-])CCCCCCCC(=O)[O-].[H+].[H+], CC1=C(O)C(=O)C(C)O1 (stereo not given)
